Measurements reported in article PMC6459016 (Journal of computer-aided molecular design, 2019).
Like-named read-outs stand apart in the source and are kept apart here.

How the values were obtained:
[1] = Rat liver microsome stability; assay type: in vitro ADME; settings: 37 °C, NADPH
[2] = Stirring double-sink PAMPA permeability; assay type: in vitro ADME; settings: in-house at NCATS
How it was run: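 Effective permeability was measured by passive diffusion in a stirring double-sink PAMPA. Sample preparation, analysis and data processing were fully automated.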

recombinant human GALK1 [3] = biological target: T1, recombinant human GALK1 (Homo sapiens, UniProt P51570); assay: GALK1 inhibition assay; assay type: biochemical; settings: for IC50: luminescence GALK1-ATP-depletion assay, ATP 35 μM, galactose 100 μM; for MR (maximal % inhibition): maximal % inhibition at 57 μM compound
How it was run: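 Recombinant human GALK1 was run in 1536-well format against test compound at 6 doses (3 nM – 57 μM). Reactions were started with ATP (35 μM) and galactose (100 μM), both near their K_M under these conditions. Remaining ATP was read by Kinase-Glo luminescence. Normalized concentration-response data were fitted to a four-parameter logistic to give IC50 and efficacy (maximal response).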

[4] = Kinetic aqueous solubility; assay type: physicochemical; settings: kinetic aqueous solubility in PBS 7.4 buffer from a 10 mM DMSO stock
recombinant human GALK1 [5] = biological target: T1, recombinant human GALK1; settings: cited from earlier work

T1 sequence (P51570 whole entry): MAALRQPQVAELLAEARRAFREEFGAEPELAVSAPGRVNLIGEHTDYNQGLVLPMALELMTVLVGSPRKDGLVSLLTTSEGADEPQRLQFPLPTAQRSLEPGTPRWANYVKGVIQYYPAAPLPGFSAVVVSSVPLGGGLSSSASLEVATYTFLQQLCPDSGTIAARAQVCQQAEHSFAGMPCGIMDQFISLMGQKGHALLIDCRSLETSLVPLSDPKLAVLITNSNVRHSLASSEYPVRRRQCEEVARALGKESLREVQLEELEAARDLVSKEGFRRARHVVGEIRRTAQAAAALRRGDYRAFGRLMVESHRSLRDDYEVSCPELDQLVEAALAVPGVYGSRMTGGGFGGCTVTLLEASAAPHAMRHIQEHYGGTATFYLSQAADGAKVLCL

Row | Microsomal T1/2 [1] | Permeability [2] | IC50 (recombinant human GALK1 [3]) | MR (maximal % inhibition) (recombinant human GALK1 [3]) | Solubility [4] | SMILES | IC50 (recombinant human GALK1 [5]; GALK1) | Mode of inhibition (recombinant human GALK1 [5]; with respect to ATP and galactose substrate)
1 | 15.0 m | 82.2 ×10⁻⁶ cm/s | 15.9 µM | 92.9% | < 1.0 Ug/ml | Cc1ccc(S(=O)(=O)Nc2cc(C(F)(F)F)ccc2C(=O)Nc2nc(-c3ccccc3)cs2)cc1 [C3] | – | –
2 | 13.0 m | < 5.0 ×10⁻⁶ cm/s | 22.2 µM | 89.3% | <1.0 Ug/ml | Cc1ccc(S(=O)(=O)Nc2cc(Cl)c(Cl)cc2C(=O)Nc2nc(-c3ccccc3)cs2)cc1 [C4] | – | –
3 | 17.0 m | 724.3 ×10⁻⁶ cm/s | 14 µM | 83.5% | 9.4 Ug/ml | Cc1ccc(S(=O)(=O)Nc2cnccc2C(=O)Nc2nc(-c3ccccc3)cs2)cc1 [C2] | – | –
4 | 1.6 m | 313.5 ×10⁻⁶ cm/s | 44.5 µM | 62.5% | 57.0 Ug/ml | O=C(Nc1nc(-c2ccccc2)cs1)c1ccncc1NS(=O)(=O)c1ccc(N2CCCC2=O)cc1 [C10] | – | –
5 | 2.6 m | 35.6 ×10⁻⁶ cm/s | 14 µM | 81.0% | < 1.0 Ug/ml | Cc1ccc(-c2csc(NC(=O)c3ccccc3NS(=O)(=O)c3ccc(C)cc3)n2)cc1 [C6] | – | –
6 | 2.0 m | < 1.0 ×10⁻⁶ cm/s | 17.7 µM | 88.5% | < 1.0 Ug/ml | O=C(Nc1nc(-c2ccccc2)cs1)c1ccncc1NS(=O)(=O)c1ccc(-c2ccccc2)cc1 [C9] | – | –
7 | 6.3 m | 30.1 ×10⁻⁶ cm/s | 11.1 µM | 75.9% | < 1.0 Ug/ml | COc1ccc(-c2csc(NC(=O)c3ccccc3NS(=O)(=O)c3ccc(C)cc3)n2)cc1 [C5] | – | –
8 | – | 1064.7 ×10⁻⁶ cm/s | 11.1 µM | 90.3% | 50.0 Ug/ml | Cc1ccccc1S(=O)(=O)Nc1cnccc1C(=O)Nc1nc(-c2ccccc2)cs1 [C7] | – | –
9 | – | – | – | – | – | O=C1CCCC2=C1C(c1[nH]ncc1Cl)N=C(Nc1nc3ccccc3o1)N2 (stereo not shown) [NCGC00238624] | 4.7 µM | competitive with respect to ATP and uncompetitive to galactose substrate
10 | 1.6 m | 674.5 ×10⁻⁶ cm/s | 15.7 µM | 84.5% | 54.1 Ug/ml | COc1ccc(S(=O)(=O)Nc2cnccc2C(=O)Nc2nc(-c3ccccc3)cs2)cc1 [C8] | – | –
